Laboratory results: article PMC4347663 (Journal of medicinal chemistry, 2013)
Structures can show the parent of a compound that is named as a salt.

Experiments:
[1] = test system: ABCA1; experiment: ABCA1 expression in THP-1 cells; format: cell-based, human; conditions: six hours; for ABCA1 transcript expression: 10 μM compound, LPS 10 μg/mL; for ABCA1 levels: 1 μM compound, LPS 10 mcg/mL
In short: (§1)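 THP-1 cells kept at 3×105 to 8×10^5 cells/mL in RPMI1640 with 10% FBS. Cells were stimulated with LPS 10 μg/mL alongside DMSO or test compound at 10 μM, or at 1 μM in triplicate. After 6 h, cells were lysed and RNA was analysed by RT-qPCR with TATA box binding protein as housekeeping gene. Groups were compared by one-way ANOVA with Dunnett's post-hoc test.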

[2] = test system: IL-6; experiment: LPS-stimulated IL-6 expression in THP-1 cells; format: cell-based, human; conditions: six hours; for IL-6 transcript expression: 10 μM compound, LPS 10 μg/mL; for IL-6 secretion / expression: 1 μM compound, LPS 10 mcg/mL
In short: as §1

[3] = test system: BMAL1 expression (Bmal-promoter luciferase) in U2OS cells; experiment: BMAL reporter gene assay in synchronized U2OS cells; format: cell-based, human; conditions: for BMAL1 Phase Delay: delay of peak of second cycle, 20 μM treated cells relative to DMSO treated cells; for inhibition at 20 µM: Homo sapiens, U2OS, 40 h, read-out: BMAL1 Supp.
[4] = molecular target: T1, REV-ERBα (Homo sapiens, UniProt P20393); experiment: REV-ERBα NCOR FRET assay; format: biochemical; conditions: purified REV-ERBα protein, in vitro
T1 sequence (P20393 1-614): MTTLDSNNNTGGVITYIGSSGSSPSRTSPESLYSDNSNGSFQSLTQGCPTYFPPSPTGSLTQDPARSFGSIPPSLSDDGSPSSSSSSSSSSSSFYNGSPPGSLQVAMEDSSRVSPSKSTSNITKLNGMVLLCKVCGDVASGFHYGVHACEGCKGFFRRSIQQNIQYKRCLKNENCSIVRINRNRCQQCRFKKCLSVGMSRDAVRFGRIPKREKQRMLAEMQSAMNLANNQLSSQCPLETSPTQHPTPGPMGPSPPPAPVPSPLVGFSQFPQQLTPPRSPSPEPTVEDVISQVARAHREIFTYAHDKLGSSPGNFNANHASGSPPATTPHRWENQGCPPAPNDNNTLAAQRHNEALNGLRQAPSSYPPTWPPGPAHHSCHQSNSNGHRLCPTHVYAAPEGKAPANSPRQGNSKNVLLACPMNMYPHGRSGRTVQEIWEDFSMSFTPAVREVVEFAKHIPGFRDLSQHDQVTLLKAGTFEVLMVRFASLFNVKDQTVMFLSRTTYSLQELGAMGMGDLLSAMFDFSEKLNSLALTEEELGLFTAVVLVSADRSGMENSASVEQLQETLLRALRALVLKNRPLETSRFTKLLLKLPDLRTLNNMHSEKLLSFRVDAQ

[5] = molecular target: T2, LXRα (Homo sapiens, UniProt Q13133); experiment: LXRα radio ligand displacement binding; conditions: for LXRα Fold Sel.: selectivity for REV-ERBα over LXRα
T2 sequence (Q13133 1-447): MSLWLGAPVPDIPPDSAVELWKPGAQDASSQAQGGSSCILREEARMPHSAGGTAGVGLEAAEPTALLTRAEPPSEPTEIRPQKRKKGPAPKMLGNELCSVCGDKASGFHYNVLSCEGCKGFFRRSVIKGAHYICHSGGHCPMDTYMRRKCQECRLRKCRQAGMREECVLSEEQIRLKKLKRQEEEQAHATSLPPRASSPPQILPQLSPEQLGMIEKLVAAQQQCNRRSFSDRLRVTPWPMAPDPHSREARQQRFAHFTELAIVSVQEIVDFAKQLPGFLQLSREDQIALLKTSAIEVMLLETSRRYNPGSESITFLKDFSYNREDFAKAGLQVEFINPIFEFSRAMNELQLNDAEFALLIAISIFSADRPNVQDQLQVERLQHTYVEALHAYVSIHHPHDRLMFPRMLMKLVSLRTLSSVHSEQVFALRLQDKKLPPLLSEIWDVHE

[6] = IV and oral DMPK cassette dose experiment; format: in vivo, C57Bl/6 mice; conditions: for AUC(0-t) / Vd / clearance / half-life / Cmax / Tmax / bioavailability: male, C57Bl/6, mouse, plasma, 1 mg/kg; for bioavailability: F

| AUC(0-t) ([6]; iv) [ng·h/mL] | Vd ([6]; iv) [L/kg] | clearance ([6]; iv) [mL/min/kg] | half-life ([6]; iv) [min] | AUC(0-t) ([6]; po) [ng·h/mL] | Cmax ([6]; po) [ng/mL] | Tmax ([6]; po) [min] | bioavailability ([6]; po, 1 mg/Kg cassette, mice) [%] | LXRα Fold Sel. [5] | Compound | BMAL1 Phase Delay [3] [h] | recruitment of NCOR peptide fragment to REV-ERBα (in words) [4] | ABCA1 levels [1] | IL-6 secretion / expression [2] | also measured |
| --- | --- | --- | --- | --- | --- | --- | --- | --- | --- | --- | --- | --- | --- | --- |
| 2540 | 0.3 | 6.67 | 99 | 594 | 180 | 120 | – | 1,259 fold | Cc1cc(Cl)ccc1CN(Cc1ccc(Cl)cc1)Cc1ccc([N+](=O)[O-])s1 [Compound 4, N-(4-chloro-2-methylbenzyl)-N-(4-chlorobenzyl)-1-(5-nitrothiophen-2-yl)methanamine hydrochloride salt] | 0 | – | no measurable effect on ABCA1 levels | significant reduction of IL-6 secretion | F ([6]; Oral, 1 mg/Kg cassette, mice): 23.4%; half-life [6]: 120 min; effect on BMAL oscillation curve ([3]; synchronized U2OS cells): suppression and shift of the BMAL oscillation curve in a dose-dependent manner |
| 354 | 1.5 | 46.7 | 44.4 | 8.39 | 8.98 | 15 | 2.4 | > 250 fold | O=[N+]([O-])c1ccc(CN(Cc2ccc(F)cc2)Cc2cccnc2)s1 [Compound 10, N-(4-Fluorobenzyl)-1-(5-nitrothiophen-2-yl)-N-(pyridin-3-ylmethyl)methanamine hydrochloride salt] | 0 | – | no measurable effect on ABCA1 levels | significant reduction of IL-6 secretion | – |
| 361 | 1.8 | 46.7 | 76.2 | 10.2 | 9.14 | 15 | 3.5 | 100 fold | N#Cc1ccc(CN(Cc2ccc(Cl)cc2)Cc2cccnc2)s1 [Compound 16, 5-(((4-Chloro-benzyl)(pyridin-3-ylmethyl)amino)methyl)thiophene-2-carbonitrile hydrochloride salt] | 0 | – | no measurable effect on ABCA1 levels | significant reduction of IL-6 secretion | – |
| – | – | – | – | – | – | – | – | <1 fold | Clc1ccc(CN(Cc2cccnc2)Cc2nccs2)cc1 [Compound 20, N-(4-Chlorobenzyl)-1-(pyridin-3-yl)-N-(thiazol-2-ylmethyl)methanamine] | – | complete loss of activity | – | – | – |
| 375 | 1.4 | 43.3 | 44.4 | 9.39 | 9.94 | 15 | 3 | – | N#Cc1ccc(CN(Cc2cccnc2)Cc2ccc(F)c(F)c2)s1 [Compound 23, 5-(((3,4-Difluorobenzyl)(pyridin-3-ylmethyl)amino)methyl)thiophene-2-carbonitrile] | – | – | no measurable effect on ABCA1 levels | significant reduction of IL-6 secretion | – |
| – | – | – | – | – | – | – | – | <1 fold | N#Cc1ccc(CN(Cc2cccnc2)Cc2ccccc2F)s1 [Compound 26, 5-(((2-Fluorobenzyl)(pyridin-3-ylmethyl)amino)methyl)thiophene-2-carbonitrile] | 0 | – | – | – | – |

Second part, the molecule before the results:

| Compound | AUC(0-t) ([6]; iv) [ng·h/mL] | Vd ([6]; iv) [L/kg] | clearance ([6]; iv) [mL/min/kg] | half-life ([6]; iv) [min] | AUC(0-t) ([6]; po) [ng·h/mL] | Cmax ([6]; po) [ng/mL] | Tmax ([6]; po) [min] | bioavailability ([6]; po, 1 mg/Kg cassette, mice) [%] | LXRα Fold Sel. [5] | BMAL1 Phase Delay [3] [h] | recruitment of NCOR peptide fragment to REV-ERBα (in words) [4] | ABCA1 levels [1] | IL-6 secretion / expression [2] | also measured |
| --- | --- | --- | --- | --- | --- | --- | --- | --- | --- | --- | --- | --- | --- | --- |
| CC(C)(C)OC(=O)CN(Cc1ccc(Cl)cc1)Cc1ccc([N+](=O)[O-])s1 [Compound 1, reference compound] | – | – | – | – | – | – | – | – | – | 0 | induced recruitment of co-factor NCOR peptide fragment | – | – | ABCA1 transcript expression [1]: increased ABCA1 transcript expression; IL-6 transcript expression [2]: significantly repressed IL-6 |
| CCCCCNC(=O)N1CCC(CN(Cc2ccc(Cl)cc2)Cc2ccc([N+](=O)[O-])s2)C1 (stereo not drawn) [Compound 2, reference compound] | – | – | – | – | – | – | – | – | – | – | neither compounds 2 or 3 increased recruitment of the NCOR peptide fragment | – | – | ABCA1 transcript expression [1]: increased ABCA1 transcript expression; IL-6 transcript expression [2]: significantly repressed IL-6; IC50 [5]: 6.3 µM; inhibition at 20 µM [3]: 20% |
| CCOC(=O)N1CCC(CN(Cc2ccc(Cl)cc2)Cc2ccc([N+](=O)[O-])s2)C1 (stereo not drawn) [Compound 3, reference compound] | 365 | 1.6 | 45 | 33 | 7.93 | 7.41 | 30 | 2.2 | – | – | neither compounds 2 or 3 increased recruitment of the NCOR peptide fragment | – | – | inhibition at 20 µM [3]: 14% |
| O=[N+]([O-])c1ccc(CN(Cc2ccc(Cl)cc2)Cc2ccccc2F)s1 [Compound 6, N-(4-Chlorobenzyl)-N-(2-fluorobenzyl)-1-(5-nitrothiophen-2-yl)methanamine hydrochloride salt] | – | – | – | – | – | – | – | – | – | 0 | – | – | – | – |
| Clc1ccc(CN(Cc2cccnc2)Cc2ncc[nH]2)cc1 [Compound 21, N-((1H-Imidazol-2-yl)methyl)-N-(4-chlorobenzyl)-1-(pyridin-3-yl)methanamine] | – | – | – | – | – | – | – | – | – | – | complete loss of activity | – | – | – |
| N#Cc1ccc(CN(Cc2cccnc2)Cc2cc(F)ccc2F)s1 [Compound 25, 5-(((2,5-Difluorobenzyl)(pyridin-3-ylmethyl)amino)methyl)thiophene-2-carbonitrile] | – | – | – | – | – | – | – | – | – | 0 | – | – | – | – |
| C=CC1=C(C)c2cc3[n-]c(cc4[n-]c(cc5nc(cc1n2)C(C)=C5C=C)c(C)c4CCC(=O)O)c(CCC(=O)O)c3C.[Fe+2] [heme, reference compound] | – | – | – | – | – | – | – | – | – | – | – | – | – | BMAL-luciferase suppression ([3]; in-house U2OS reporter assay, single endpoint comparison): > 50% |
